Assays:
[1] = Cytotoxicity against human PC-3M cells by MTT assay; type: functional, cell-based
Procedure, shortened: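 Tetrazolium (MTT) cytotoxicity assay on monolayers of the metastatic prostate cancer line PC-3M. The result is given as IC50 in µM, averaged from 2–4 independent experiments with 4 replicates each.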

[2] = Antihaptotactic activity in human PC-3M cells assessed as inhibition of cell migration by wound healing assay; type: functional, cell-based
Procedure, shortened: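 Wound-healing (scratch) migration assay on a PC-3M monolayer, with the wound closure quantified. The result is the IC50 for inhibition of migration in µM, averaged from 2–4 independent experiments with 4 replicates each.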

[3] = Ratio of cytotoxic IC50 to antihaptotactic IC50 in PC-3M cells; type: functional, Homo sapiens
Procedure, shortened: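 Index computed as the MTT cytotoxicity IC50 divided by the wound-healing antihaptotactic IC50. Both IC50s were measured in PC-3M cells, each averaged from 2–4 independent experiments with 4 replicates.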

CC[C@H]1OC(=O)[C@H](Cc2ccccc2)N(C)C(=O)[C@@H](CC)OC(=O)[C@H](Cc2ccccc2)N(C)C(=O)[C@@H](CC)OC(=O)[C@H](Cc2ccccc2)N(C)C1=O [BEAUVERICIN G3]
IC50 [1]: 16.3 µM
IC50 [2]: 17.2 µM
Ratio [3]: 0.9

CC(C)[C@H]1OC(=O)[C@H](Cc2cccc(F)c2)N(C)C(=O)[C@@H](C(C)C)OC(=O)[C@H](Cc2ccccc2)N(C)C(=O)[C@@H](C(C)C)OC(=O)[C@H](Cc2ccccc2)N(C)C1=O [BEAUVERICIN H1]
IC50 [1]: 7.4 µM
IC50 [2]: 3.2 µM
Ratio [3]: 2.3

CC(C)[C@H]1OC(=O)[C@H](Cc2cccc(F)c2)N(C)C(=O)[C@@H](C(C)C)OC(=O)[C@H](Cc2cccc(F)c2)N(C)C(=O)[C@@H](C(C)C)OC(=O)[C@H](Cc2ccccc2)N(C)C1=O [BEAUVERICIN H2]
IC50 [1]: 6.2 µM
IC50 [2]: 3.2 µM
Ratio [3]: 1.9

CC[C@H]1OC(=O)[C@H](Cc2ccccc2)N(C)C(=O)[C@@H](C(C)C)OC(=O)[C@H](Cc2ccccc2)N(C)C(=O)[C@@H](C(C)C)OC(=O)[C@H](Cc2ccccc2)N(C)C1=O [BEAUVERICIN G1]
IC50 [1]: 5 µM
IC50 [2]: 3.8 µM
Ratio [3]: 1.3

CC(C)[C@@H]1OC(=O)[C@@H](Cc2ccccc2)N(C)C(=O)[C@H](C(C)C)OC(=O)[C@@H](Cc2ccccc2)N(C)C(=O)[C@H](C(C)C)OC(=O)[C@@H](Cc2ccccc2)N(C)C1=O [BEAUVERICIN]
IC50 [1]: 8 µM
IC50 [2]: 3.5 µM
Ratio [3]: 2.3

CC[C@H]1OC(=O)[C@H](Cc2ccccc2)N(C)C(=O)[C@@H](CC)OC(=O)[C@H](Cc2ccccc2)N(C)C(=O)[C@@H](C(C)C)OC(=O)[C@H](Cc2ccccc2)N(C)C1=O [BEAUVERICIN G2]
IC50 [1]: 10.4 µM
IC50 [2]: 7.6 µM
Ratio [3]: 1.4

CC(C)[C@H]1OC(=O)[C@H](Cc2cccc(F)c2)N(C)C(=O)[C@@H](C(C)C)OC(=O)[C@H](Cc2cccc(F)c2)N(C)C(=O)[C@@H](C(C)C)OC(=O)[C@H](Cc2cccc(F)c2)N(C)C1=O [BEAUVERICIN H3]
IC50 [1]: 4.4 µM
IC50 [2]: 3.2 µM
Ratio [3]: 1.4
